Reference: ChEMBL document CHEMBL3817796, “Discovery of Novel 15-Lipoxygenase Activators To Shift the Human Arachidonic Acid Metabolic Network toward Inflammation Resolution” (J Med Chem, 2016)
Active and inactive are the calls of the source. The rule behind the calls is not given here.

What was measured:
[1] = target: T1, Polyunsaturated fatty acid lipoxygenase ALOX15 (Homo sapiens) (UniProt P16050); assay: Activation of 15-LOX in human PMN assessed as 15-HETE production at 6.2 to 40 uM pre-incubated for 15 mins before A23187, Ca2+ and Mg2+ stimulation for 1 hr by LC-MS method
T1 sequence (whole entry): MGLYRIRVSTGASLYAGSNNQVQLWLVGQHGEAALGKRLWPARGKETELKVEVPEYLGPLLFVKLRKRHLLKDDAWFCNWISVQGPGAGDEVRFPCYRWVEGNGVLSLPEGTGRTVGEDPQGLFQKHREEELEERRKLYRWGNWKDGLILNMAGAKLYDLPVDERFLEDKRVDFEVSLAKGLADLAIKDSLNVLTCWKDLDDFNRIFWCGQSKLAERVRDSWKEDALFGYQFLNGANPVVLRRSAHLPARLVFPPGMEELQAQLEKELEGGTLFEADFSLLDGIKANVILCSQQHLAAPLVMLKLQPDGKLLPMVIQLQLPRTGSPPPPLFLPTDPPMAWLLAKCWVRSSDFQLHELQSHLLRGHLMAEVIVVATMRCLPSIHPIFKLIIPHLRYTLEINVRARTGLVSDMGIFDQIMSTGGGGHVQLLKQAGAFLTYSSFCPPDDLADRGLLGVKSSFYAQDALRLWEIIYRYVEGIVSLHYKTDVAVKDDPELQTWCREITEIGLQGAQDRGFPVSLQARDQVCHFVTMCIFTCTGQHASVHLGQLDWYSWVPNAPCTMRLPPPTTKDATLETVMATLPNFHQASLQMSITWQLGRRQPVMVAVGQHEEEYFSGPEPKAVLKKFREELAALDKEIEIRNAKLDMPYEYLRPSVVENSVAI
Method in brief: (§1)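 PMNs preincubated 15 min at 37 °C with compound or vehicle, then stimulated 1 h at 37 °C with 10 μM A23187 plus 2 mM Ca2+ and 2 mM Mg2+. Reactions stopped with cold methanol. Eicosanoids quantified by LC-MS.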

[2] = target: T2, Prostaglandin E synthase (Homo sapiens, UniProt O14684); assay: Inhibition of mPGES-1 (unknown origin) assessed as reduction in conversion of PGH2 to PGE2 by EIA method
T2 sequence (O14684 whole entry): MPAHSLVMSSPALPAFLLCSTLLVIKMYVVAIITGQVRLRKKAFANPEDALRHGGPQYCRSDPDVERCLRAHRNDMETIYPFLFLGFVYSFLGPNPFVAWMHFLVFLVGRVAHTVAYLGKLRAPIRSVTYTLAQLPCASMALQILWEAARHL
Method in brief: (§2)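 mPGES-1 activity taken as conversion of PGH2 to PGE2, with PGE2 measured by EIA. Compound handled as in the 15-LOX assay.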

[3] = target: T1, Polyunsaturated fatty acid lipoxygenase ALOX15 (Homo sapiens); assay: Activation of wild-type His6-tagged human 15-LOX expressed in Escherichia coli Rosetta DE3 assessed as 15-HpETE formation at 40 uM pre-incubated for 1 min before arachidonic acid substrate addition by cell free assay
[4] = target: T3, Cytosolic phospholipase A2 (Homo sapiens) (UniProt P47712); assay: Inhibition of human cPLA2 assessed as reduction in hydrolysis of 7-hydroxycoumarinyl-gamma-linolenate or 2-oxo-2H-chromen-[…] (6Z,9Z,12Z)-octadeca-6,9,12-trienoate at 100 uM by fluorometry
T3 sequence (whole entry): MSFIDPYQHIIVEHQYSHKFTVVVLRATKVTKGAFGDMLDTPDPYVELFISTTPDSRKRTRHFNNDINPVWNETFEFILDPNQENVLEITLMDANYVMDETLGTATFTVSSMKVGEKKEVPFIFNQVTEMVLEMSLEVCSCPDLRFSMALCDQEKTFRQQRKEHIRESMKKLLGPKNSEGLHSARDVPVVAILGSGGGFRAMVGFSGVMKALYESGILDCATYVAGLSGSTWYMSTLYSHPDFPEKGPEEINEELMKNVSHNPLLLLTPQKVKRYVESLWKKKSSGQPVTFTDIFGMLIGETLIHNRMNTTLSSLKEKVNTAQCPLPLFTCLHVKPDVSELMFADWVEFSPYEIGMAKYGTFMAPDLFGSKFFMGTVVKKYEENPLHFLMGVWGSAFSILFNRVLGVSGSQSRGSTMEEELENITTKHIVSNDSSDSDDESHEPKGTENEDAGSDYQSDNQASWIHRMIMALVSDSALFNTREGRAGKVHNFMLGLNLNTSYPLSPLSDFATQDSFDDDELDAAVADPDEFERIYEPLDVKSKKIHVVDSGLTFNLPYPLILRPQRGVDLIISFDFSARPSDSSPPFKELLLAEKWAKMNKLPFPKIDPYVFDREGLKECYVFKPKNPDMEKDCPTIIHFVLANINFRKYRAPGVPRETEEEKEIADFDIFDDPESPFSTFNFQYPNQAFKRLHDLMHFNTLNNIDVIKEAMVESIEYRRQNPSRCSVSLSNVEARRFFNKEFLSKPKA
Method in brief: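 Purified human cPLA2 (1 μg/mL final) started the reaction with 7-hydroxycoumarinyl-γ-linolenate substrate. Fluorescence (ex 355/em 460 nm) recorded over 84 min. Compound handled as in the 15-LOX assay.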

[5] = target: T1, Polyunsaturated fatty acid lipoxygenase ALOX15 (Homo sapiens); assay: Activation of 15-LOX in human whole blood assessed as increase in 15-HETE production at 100 uM pre-incubated for 20 mins before stimulation with LPS and A23187 for 120 mins in presence of 0.16 to 20 uM 5-LOX inhibitor Zileuton by LC-MS/MS method; type: tissue-based
Method in brief: (§3)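 Human blood preincubated 20 min at 37 °C with DMSO vehicle or compound in DMSO. LPS added at 100 μg/mL for 24 h at 37 °C, then A23187 at 20 μg/mL final. Samples frozen in liquid nitrogen at time points, lysed by freeze–thaw, with PGB2 internal standard. Analysed by C18 LC-MRM MS, negative ion. Change = control-normalized concentration minus 1, ×100%; 120 min value from AUC.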

[6] = target: T1, Polyunsaturated fatty acid lipoxygenase ALOX15 (Homo sapiens); assay: Activation of 15-LOX in human whole blood assessed as reduction in PGE2 production at 100 uM pre-incubated for 20 mins before stimulation with LPS and A23187 for 120 mins in presence of 2 uM 5-LOX inhibitor Zileuton by LC-MS/MS method; type: tissue-based; method in brief: as §3
[7] = target: Prostaglandin G/H synthase 1 (Homo sapiens) (UniProt P23219); assay: Inhibition of COX1 (unknown origin) assessed as reduction in PGG2 to PGH2 conversion by measuring N,N,N',N'-tetramethyl-p-phenylenediamine oxidation at 100 uM by spectrophotometry
[8] = target: T4, Prostaglandin E synthase (Homo sapiens) (UniProt O14684); assay: Inhibition of mPGES-1 (unknown origin) assessed as reduction in conversion of PGH2 to PGE2 at 100 uM by EIA method; method in brief: as §2
T4 sequence (whole entry): T2 sequence (O14684 whole entry)

[9] = target: T1, Polyunsaturated fatty acid lipoxygenase ALOX15 (Homo sapiens); assay: Activation of 15-LOX in human whole blood assessed as increase in 13-HODE production at 100 uM pre-incubated for 20 mins before stimulation with LPS and A23187 for 120 mins in presence of 2 uM […] inhibitor Zileuton by LC-MS/MS method; type: tissue-based; method in brief: as §3
[10] = target: T1, Polyunsaturated fatty acid lipoxygenase ALOX15 (Homo sapiens); assay: Activation of 15-LOX in human PMN assessed as 5-HETE production at 6.2 to 40 uM pre-incubated for 15 mins before A23187, Ca2+ and Mg2+ stimulation for 1 hr by LC-MS method; method in brief: as §1

Prostaglandin G/H synthase 1 (Homo sapiens), sequence (P23219 whole entry): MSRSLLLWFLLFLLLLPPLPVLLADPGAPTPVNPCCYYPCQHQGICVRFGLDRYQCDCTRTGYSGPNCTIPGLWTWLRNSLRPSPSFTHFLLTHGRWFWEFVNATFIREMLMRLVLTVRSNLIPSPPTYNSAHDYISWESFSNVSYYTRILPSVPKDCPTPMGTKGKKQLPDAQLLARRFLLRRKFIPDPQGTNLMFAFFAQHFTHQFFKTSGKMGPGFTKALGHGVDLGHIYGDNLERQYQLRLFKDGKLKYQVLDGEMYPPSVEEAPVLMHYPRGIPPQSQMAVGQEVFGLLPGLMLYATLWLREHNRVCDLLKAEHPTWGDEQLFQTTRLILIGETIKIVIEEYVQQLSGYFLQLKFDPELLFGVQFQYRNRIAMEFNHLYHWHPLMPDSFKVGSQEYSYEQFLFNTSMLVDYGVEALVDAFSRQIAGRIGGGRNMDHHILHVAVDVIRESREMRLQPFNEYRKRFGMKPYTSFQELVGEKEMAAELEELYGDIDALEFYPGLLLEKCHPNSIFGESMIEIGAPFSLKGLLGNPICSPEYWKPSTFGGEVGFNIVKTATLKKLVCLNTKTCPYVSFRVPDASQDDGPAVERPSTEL

CN1CCN(CC(=O)N2N=C3/C(=C/c4ccccc4)CCCC3C2c2ccccc2)CC1 (stereo not given)
Activity [1]: Active
IC50 [2]: 20 µM
%max [3]: 85%
inhibition [4]: 20%
Activity [5]: Active
Activity [6]: Active
inhibition [7]: < 5%
inhibition [8]: 63%
Activity [9]: Active
Activity [10]: Active
